Target: human ΔF508–CFTR (Homo sapiens, UniProt P13569, DEL508-508)
Experiment: ΔF508–CFTR corrector activity assay
Format: cell-based
Conditions: for Corrector activity (in words): ΔF508–CFTR FRT cells; for Vmax higher than benchmark bithiazole corr4a: difference to corr4a (475 μM/s); for Increase of Vmax compared to benchmark bithiazole corr4a: relative to corr4a
In short: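 FRT cells stably coexpressing human ΔF508–CFTR and YFP-H148Q/I152L were grown 24 h at 37 °C, then exposed 16–20 h to test compound at various concentrations, with DMSO vehicle and a bithiazole positive control. Cells were PBS-washed and given forskolin (20 μM) plus genistein (50 μM) for 20 min. Fluorescence (ex 500, em 535 nm) was recorded 2 s before and 12 s after adding iodide-for-chloride PBS. Initial rate came from an exponential fit, normalized to initial fluorescence. Vmax came from Hill fitting of concentration–activity data.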

Row | Structure (SMILES) | Corrector activity (in words) | Vmax higher than benchmark bithiazole corr4a [µM/s] | Increase of Vmax compared to benchmark bithiazole corr4a [fold]
1 | COc1ccc(Cl)cc1Nc1nc2c(s1)CCCc1nc(N)sc1-2 [7a, N8-(5-Chloro-2-methoxyphenyl)-5,6-dihydro-4H-cyclohepta[1,2-d:3,4-d′]bis(thiazole)-2,8-diamine] | modest correctors |  | 
2 | COc1ccc(Cl)cc1Nc1nc2c(s1)CCCCc1nc(N)sc1-2 [8a, N9-(5-Chloro-2-methoxyphenyl)-4,5,6,7-tetrahydrocycloocta[1,2-d:3,4-d′]bis(thiazole)-2,9-diamine] | modest correctors |  | 
3 | COC(=O)CCC(=O)Nc1nc2c(s1)-c1nc(Nc3cc(Cl)ccc3OC)sc1CCC2 [9e, Methyl 4-((8-((5-chloro-2-methoxyphenyl)amino)-5,6-dihydro-4H-cyclohepta[1,2-d:3,4-d′]bis(thiazole)-2-yl)amino)-4-oxobutanoate] |  | 200 | 1.5
4 | COc1ccc(Cl)cc1Nc1nc2c(s1)CCCCc1nc(NC(=O)C(C)C)sc1-2 [10c, N-(9-((5-Chloro-2-methoxyphenyl)amino)-4,5,6,7-tetrahydrocycloocta [1,2-d:3,4-d′]bis(thiazole)-2-yl)isobutyramide] |  | 200 | 1.5
